Residue numbers refer to the chain shown, from its start. Numbers in names are those of the source.
B1: F1568A: MLL PHD3 point mutant (GST-PHD3 in vitro; engineered into full-length MLL in cells) (protein)
chain: KGNACPLCDKCYDDDDYESKMMQCGKCDRWVHSKCENLSDEMYEILSNLPESVAYTCVNCTER
modifications: left off: GST, end not stated, kept
B2: W1594A: "loss-of-structure" MLL PHD3 point mutant (PHD3 in vitro; full-length MLL in cells) (protein)
chain: B1 chain with A4F, W30A
modifications: left off: GST, end not stated, kept
B3: Y1576A: MLL PHD3 finger point mutant, tested in vitro only (protein)
chain: B1 chain with A4F, Y12A
modifications: left off: GST, end not stated, kept
B4: M1585A: "loss-of-function" MLL PHD3 point mutant (PHD3 in vitro; full-length MLL in cells) (protein)
chain: B1 chain with A4F, M21A
modifications: left off: GST, end not stated, kept
B5: D1592A: MLL PHD3 point mutant, acidic residue replaced with Ala (PHD3 in vitro; full-length MLL in cells) (protein)
chain: B1 chain with A4F, D28A
modifications: left off: GST, end not stated, kept

Tests used:
MEIS1 promoter = test: ChIP: MLL occupancy at MEIS1; format: cell-based; conditions: HA-tagged full-length MLL, 293T cells
In short: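 293T cells were transfected with HA-tagged full-length MLL, wild type or point mutant, for two days. ChIP was then run with the indicated antibodies. Quantitative PCR was done on ChIP-bound and input DNA at the MEIS1 promoter, with a MEIS1 3' genomic region for comparison.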

[1] = test system: histone H3 tail (H3K4me3); format: binding; conditions: mutant PHD3; pull-down, microarray and NMR
In short: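 GST-fused MLL PHD3 (residues 1565-1627), wild type or mutant, was expressed in E. coli BL21(DE3) pLysS and purified on glutathione resin. It was incubated with C-terminally biotinylated histone H3 tail peptides (residues 1-21) on streptavidin beads in 50 mM Tris pH 7.5, 150 mM NaCl, 0.05% NP-40. Beads were washed five times, and bound protein was detected by anti-GST western blot. GST-PHD3 without peptide served as control.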

[2] = MLL protein levels by western blot; format: cell-based; conditions: 293T cells, Fig. 3B
H3K4me3 peptide = test: NMR titration of PHD3 mutants with H3K4me3 peptide; format: binding; conditions: data not shown; for H3K4me3 binding of mutant (1H,15N HSQC): 0.2 mM 15N-labeled mutant PHD3, H3K4me3 12-mer peptide; for changes in 1H,15N HSQC spectra induced by H3K4me3 peptide: 0.2 mM 15N-labeled mutant PHD3
In short: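 PHD3 finger (residues 1565-1627, wild type or mutant) was expressed as a GST fusion in E. coli BL21(DE3) pLysS grown in 15NH4Cl minimal medium. It was affinity-purified, GST-cleaved, size-exclusion purified and held in 25 mM d11-Tris pH 6.8, 150 mM KCl, 10 mM deuterated DTT and 7% 2H2O. 12-mer histone tail peptides were added stepwise to 0.2 mM protein, and normalized chemical shift changes were tracked in 1H,15N HSQC spectra.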

Molecule	MEIS1 occupancy (MEIS1 promoter)	ability to recognize H3K4me3 [1]	protein stability in vivo [2]	H3K4me3 binding of mutant (1H,15N HSQC) (H3K4me3 peptide)	changes in 1H,15N HSQC spectra induced by H3K4me3 peptide (H3K4me3 peptide)
B1	also occupied the MEIS1 promoter				
B2		more severely compromised	reduced stability in vivo		
B3		more severely compromised		binding was essentially abolished	small to negligible changes
B4	also occupied the MEIS1 promoter	more severely compromised		binding was essentially abolished	small to negligible changes
B5	also occupied the MEIS1 promoter				
